Compounds with a hit are over-represented: about 5.4% of the library has one in this group of screens.
SKKanGAS inh: S. pyogenes SKKanGAS growth inhibitors in kanamycin, primary screen, streptokinase expression inhibitor project, SKKanGAS strain, BacTiter-Glo luminescence | actives 1.3% (n = 300,000) | 6 h | AID 1662, 2009 | inhibition, % at 7.5 µM;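 active = mean replicate score, as percent of positive control median, at least 50; inconclusive = mean below 50 but one replicate at or above 50; inactive = mean and every replicate below 50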;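 note: strain carries kanamycin resistance gene driven by streptokinase promoter and grows in 40 µg/ml kanamycin; loss of luminescence reflects streptokinase promoter inhibition or plain growth inhibition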
T cruzi inh: inhibitors of intracellular T. cruzi growth, primary screen, luminescence, NIH3T3 host cells | T. cruzi beta-gal in NIH3T3, 90 h | inhibition, % (concentration not given with the values) | actives 1.4% (n = 300,000);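 active = mean inhibition across valid replicates above about 55%, limit read from the data; inconclusive = mean below that limit but half or more replicates reach it; inactive = mean below it, under half of replicates reach it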;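 note: signal also drops with host cell toxicity which is not excluded here; higher percent means less beta-gal luminescence so fewer parasites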
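compound dosing = single 50 nL compound addition per well in DMSO | material = NIH/3T3 host cells with β-galactosidase reporter T. cruzi | input = 5,000 host fibroblasts per well | timing = ≥90 h infection period, 3 h prior cell attachment | read-out basis = percent inhibition of parasite-derived β-gal signal | detection = GalScreen β-gal luminescence, detergent lysis, 60 min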
Mdm2 MdmX PPI: inhibitors of human Mdm2-MdmX association, primary screen, cell-based, luminescence, split luciferase, SaOS-2, uHTS; SaOS-2 split-luciferase Mdm2/MdmX complementation; actives 3% (n = 330,000); Protein Mdm4 (Homo sapiens) + E3 ubiquitin-protein ligase Mdm2 (Homo sapiens), …; inhibition, % at 8 µM;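 active = inhibition of at least 50% at 8 µM in the primary screen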
Target sequence (O15151 whole entry, looked up): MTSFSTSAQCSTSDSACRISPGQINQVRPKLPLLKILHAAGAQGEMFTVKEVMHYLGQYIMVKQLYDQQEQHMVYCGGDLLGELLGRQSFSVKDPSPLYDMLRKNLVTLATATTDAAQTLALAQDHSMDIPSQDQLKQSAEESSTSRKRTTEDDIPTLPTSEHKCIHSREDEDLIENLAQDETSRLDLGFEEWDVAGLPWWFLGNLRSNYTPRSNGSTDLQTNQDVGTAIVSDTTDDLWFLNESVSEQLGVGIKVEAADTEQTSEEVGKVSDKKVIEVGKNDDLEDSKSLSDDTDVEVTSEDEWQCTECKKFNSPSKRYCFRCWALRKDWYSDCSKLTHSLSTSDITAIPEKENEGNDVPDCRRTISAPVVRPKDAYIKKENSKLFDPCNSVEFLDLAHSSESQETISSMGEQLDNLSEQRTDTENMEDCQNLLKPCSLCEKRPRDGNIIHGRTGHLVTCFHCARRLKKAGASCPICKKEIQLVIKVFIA
Target sequence (Q00987 whole entry, looked up): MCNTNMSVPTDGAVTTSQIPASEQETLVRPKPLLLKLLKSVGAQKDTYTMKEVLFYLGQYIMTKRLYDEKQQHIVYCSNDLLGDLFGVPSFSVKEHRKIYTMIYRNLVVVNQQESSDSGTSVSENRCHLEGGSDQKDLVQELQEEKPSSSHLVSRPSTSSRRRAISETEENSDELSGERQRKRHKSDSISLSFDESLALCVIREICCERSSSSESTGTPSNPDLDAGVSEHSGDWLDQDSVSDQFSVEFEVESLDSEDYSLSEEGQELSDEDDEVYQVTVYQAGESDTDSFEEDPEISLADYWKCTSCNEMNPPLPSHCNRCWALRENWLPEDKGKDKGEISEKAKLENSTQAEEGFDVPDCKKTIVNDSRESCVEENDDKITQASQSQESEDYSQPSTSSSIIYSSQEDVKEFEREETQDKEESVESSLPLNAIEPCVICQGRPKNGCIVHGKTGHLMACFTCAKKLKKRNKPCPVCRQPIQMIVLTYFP
aSyn UTR inh: MLPCN primary screen, SNCA 5' untranslated region; alpha-synuclein 5'UTR reporter, inhibitor activity; inhibition, % (tested at 7.5 µM); actives 0.82% (n = 300,000); AID 1813, 2009; in the data active = inhibition above about 60%; inconclusive = no clear call, values can overlap the other calls;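 note: H4 neuroglioblastoma cells stably carrying SNCA 5'UTR luciferase fusion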
CSC inhib: cancer stem cell viability inhibitors, primary screen, luminescence; cancer stem cell-like cells viability; inhibition, % at 7.5 µM; actives 1.1% (n = 300,000); in the data active = inhibition above about 75%; inconclusive = no clear call, values can overlap the other calls; tested in HMLE shEcad cells
Mdm2-MdmX conf: Mdm2-MdmX complex disruptors, retested hits, confirmation, luminescence, single concentration; shares compounds with Mdm2 MdmX PPI; Mdm2-MdmX binding, luminescent assay; actives 55% (n = 10,000); AID 489028, 2010; inhibition, % at 8 µM; in the data active = inhibition above about 40%
Full FLuc ctr: full-length luciferase signal inhibition, confirmation, counter-screen for Mdm2/MdmX interaction inhibitor project, cell-based, single concentration, SaOS-2 | shares compounds with Mdm2 MdmX PPI | SaOS-2 full-length luciferase counterscreen, luminescence | inhibition, % at 8 µM | actives 77% (n = 6,200);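 active = mean inhibition at 8 µM reaching about 37%, which flags the compound as non-specific, limit read from the data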;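 note: p53-null SaOS-2 cells with luciferase driven by a doxycycline-inducible promoter; compound on cells about two nights before reading with doxycycline added after day one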
A number is an active result; . = inactive; ? = inconclusive; / = not tested or not shown.

SMILES	SKKanGAS inh	T cruzi inh	Mdm2 MdmX PPI	aSyn UTR inh	CSC inhib	Mdm2-MdmX conf	Full FLuc ctr
COc1ccc(C(C(=O)NC2CCCCC2)N(C(=O)CCl)c2ccc(C)cc2)cc1 (stereo unspecified)	.	.	98.0	.	.	99.7	53.9
O=C(Nc1ccc2nc3n(c(=O)c2c1)CCCCC3)c1c(F)ccc([N+](=O)[O-])c1F	.	.	96.1	84.9	116.0	100.0	52.1
c1cnc2ccc(C(c3nnnn3C3CCCCC3)N3CCCCC3)cc2c1 (stereo unspecified)	.	.	.	.	.	/	/
COc1ccc(S(=O)(=O)N2c3ccccc3OCC2C(C)(C)C)cc1 (stereo unspecified)	.	.	57.8	.	.	47.1	45.0
COc1cc(C(=O)NCC(=O)NC(C)CCc2ccccc2)cc(OC)c1OC (stereo unspecified)	.	.	.	.	/	/	/
Cc1c(C=O)c2ccccn2c1C(=O)c1ccc(Cl)c([N+](=O)[O-])c1	.	.	66	.	.	.	/
COc1ccc(-c2ccnc3nc(Sc4ncc(C(F)(F)F)cc4Cl)nn23)cc1	.	.	.	.	.	/	/
COc1ccc(N(CC(=O)N2CCCC(C)C2)S(=O)(=O)c2c(C)nn(C)c2C)cc1 (stereo unspecified)	.	.	.	.	.	/	/
COc1ccc2nc(NC(=O)C3CCCN(S(=O)(=O)c4cccs4)C3)sc2c1 (stereo unspecified)	.	.	.	.	/	/	/
COc1ccc(C2NC(C(=O)O)Cc3c2[nH]c2ccccc32)cc1CN1CCN(c2ccc(F)cc2)CC1 (stereo unspecified)	.	.	.	.	.	/	/
COc1ccc(OC)c(NC(=O)c2ccc3c(c2)C(=O)N(CC2CCCO2)C3=O)c1 (stereo unspecified)	.	.	.	.	/	/	/
CC(C)(C)OC(=O)N[C@H](C(=O)OC(C)(C)C)c1ccc2ccccc2c1	/	/	.	/	.	/	/
FC(F)(F)c1nnc2c(Sc3ccccn3)nc3ccccc3n12	.	.	.	.	.	/	/
CC(=O)c1ccc(-c2ccc([C@H]3[C@@H]4C=CCC[C@@]4(C)C(=O)N3Cc3ccccc3)c(F)c2)cc1	.	.	54.4	.	121.2	.	/
O=C(NC1CCCCC1)C(c1cccnc1)N(C(=O)CCl)c1ccccc1Cl (stereo unspecified)	.	.	95.2	.	.	99.2	58.7
Cn1c(=O)c2c(nc(Oc3ccc4c(c3)OCO4)n2Cc2ccc(Cl)cc2)n(C)c1=O	.	.	.	.	.	/	/
CCCCCn1c(=O)[nH]c2cc(C(=O)NCCCN(CC)CC)ccc2c1=O	.	.	.	.	.	/	/
COc1ccc(CCNC(=O)c2cccc(S(=O)(=O)N3CCc4ccccc4C3)c2)cc1	/	/	.	/	.	/	/
Cc1ccccc1-c1n[nH]c(=S)n1/N=C/c1c(C)nn(-c2ccccc2)c1C	.	.	86.8	.	.	52.6	102.6
CCC(C)(C)c1ccc(Oc2cccc(C(=O)O)c2)cc1	.	.	.	.	.	/	/
CCOC(=O)c1c(NC(C)=O)sc2c(OCC(O)CNC(C)(C)C)c(Br)ccc12 (stereo unspecified)	.	.	100	.	.	100	54
O=C(NC(NC(=S)Nc1ccccc1)C(Cl)(Cl)Cl)c1cccc(Cl)c1 (stereo unspecified)	.	65.1	92.7	.	89.3	45.5	66.0
N#Cc1ncc(-c2ccc3c(c2)OCCOCCOCCOCCOCCO3)nc1C#N	.	.	71.5	.	.	60.6	.
CC1CCN(C(=O)CCN2C(=O)/C(=C/c3cccs3)SC2=S)CC1	.	.	83	.	.	46	.
CC(=O)N(Cc1ccc(F)cc1)C1=C(NCCc2ccccc2)C(=O)c2ccccc2C1=O	.	.	80.2	69.6	.	84.5	52.2
SMILES	SKKanGAS inh	T cruzi inh	Mdm2 MdmX PPI	aSyn UTR inh	CSC inhib	Mdm2-MdmX conf	Full FLuc ctr
Cc1ccc2oc(=O)c3cnn(CC(=O)N4CCc5ccccc5C4)c3c2c1	.	.	.	.	.	/	/
O=C(NCc1ccccc1)c1onc(CS(=O)(=O)c2ccc(Cl)cc2)c1C(=O)NCc1ccccc1	.	.	.	.	.	/	/
CC1(C)Cc2ccccc2C(N/N=C/c2ccc(Cl)cc2)=N1	.	.	.	.	.	/	/
Cc1[nH]n(-c2ccccc2)c(=O)c1N=Nc1ccc(C(N)=O)cc1	.	.	.	.	.	/	/
CC(Sc1ncnc2sc(-c3ccccc3)cc12)C(=O)NCC1CCCO1 (stereo unspecified)	.	.	67	.	.	59	91
CCc1nn(CCCC(=O)N2CCN(c3cccc(C)c3C)CC2)c(=O)c2cc3occc3n12	.	.	93	.	.	61	78
